Results: ChEMBL document CHEMBL1124425, “Alkylating partial muscarinic agonists related to oxotremorine. N-[4-[(2-haloethyl)methylamino]-2-butynyl]-5-methyl-2-pyrrolidones” (J Med Chem, 1989)
pKi: −log10 of the molar value.

Experiments:
[1] = Acute toxicity of compound when injected intravenously in mice; type: organism-based; conditions: mouse, in vivo, iv
[2] = First order rate constant of compound was determined in 50 mM phosphate buffer (pH 7.4) at 37 degree celsius; type: ADME
Method in brief: (§1)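 Solvolysis in 50 mM phosphate buffer pH 7.4 at 37 °C. Halide release by argentometric titration. Aziridinium ion quantified by thiosulfate reaction and iodine back-titration. k1 and k2 obtained by unweighted Gauss-Newton nonlinear fit, with half-lives following from them.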

[3] = Half life of compound was determined in 50 mM phosphate buffer (pH 7.4) at 37 degree celsius; type: ADME; method in brief: as §1
[4] = Rate constant for decay of compound was determined in 50 mM phosphate buffer (pH 7.4) at 37 degree celsius; type: ADME; method in brief: as §1
[5] = species: Rattus norvegicus; assay: Rate constants of compound was determined at muscarinic receptor in the rat cerebral cortex; type: ADME
Method in brief: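 Rat cortex homogenate (25 mg wet tissue/mL, 50 mM phosphate pH 7.4), preincubated 10 min at 37 °C. Precyclized haloethylamines then added at 0.1 mM to 1 nM final for 30 min. Reaction stopped with thiosulfate (1.0 mM) and atropine (0.1 mM), and tissue washed four times. Residual binding of 0.4 nM [3H]QNB measured over 1 h at 37 °C. Rate equation fitted by unweighted nonlinear regression, using initial aziridinium concentration.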

[6] = Dissociation constant of compound was determined at muscarinic receptor in the rat cerebral cortex; type: tissue-based
Method in brief: (§2)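 Male Sprague-Dawley rat cerebral cortex homogenised in 50 mM phosphate buffer pH 7.4 and centrifuged at 30000g. Competition against 0.3 nM (-)-[3H]NMS with the aziridinium ions, 1 h at 0 °C, triplicates, five experiments. Nonspecific binding taken with 10 µM atropine. Two-site fit by unweighted nonlinear regression gave KH and KL, which were corrected for [3H]NMS occupancy.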

[7] = Rate constant for decay of compound was determined in 50 mM phosphate buffer (pH 7.4) at 24 degree celsius; type: ADME
Method in brief: (§3)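 Solvolysis in 50 mM phosphate buffer pH 7.4 at 24 °C. Halide release measured by argentometric titration. Aziridinium ion was reacted with thiosulfate, and the excess was back-titrated with iodine. k1 (cyclisation) and k2 (aziridinium decay) came from an unweighted Gauss-Newton fit of kinetic models.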

[8] = First order rate constant of compound was determined in 50 mM phosphate buffer (pH 7.4) at 24 degree celsius; type: ADME; method in brief: as §3
[9] = Percentage affinity of compound towards muscarinic receptor sites in the rat cerebral cortex; type: tissue-based; method in brief: as §2
[10] = Ratio of binding constants KL to KH was determined; method in brief: as §2
[11] = Equilibrium binding parameters of compound was determined at muscarinic receptor in the rat cerebral cortex; type: tissue-based; method in brief: as §2
[12] = Binding affinity of compound towards muscarinic receptor using radioligand [3H]NMS in the rat cerebral cortex; type: tissue-based; method in brief: as §2

Compound | LD50 [1] [µmol/kg] | K1 [2] [min⁻¹] | T1/2 ([3]; buffer) [min] | half-life ([3]; phosphate buffer) [min] | K2 [4] [min⁻¹] | K3 [5] [min⁻¹] | KA [6] [µM] | K2 [7] [min⁻¹] | K1 [8] [min⁻¹] | Affinity [9] [%] | Ratio [10] | KH [11] [µM] | KL [11] [µM] | pKi [12]
CC1CCC(=O)N1CC#CCN(C)CCCl (configuration not stated) | 396 | 0.025 | 15.3 | 27.7 | 0.045 | 0.091 | 0.058 |  |  |  |  |  |  | 
CC1CCC(=O)N1CC#CCN(C)CCBr (configuration not stated) | 81 | 0.89 |  |  | 0.06 | 0.096 | 0.035 | 0.0096 | 0.18 | 14.2 | 71 | 0.001 | 0.071 | 
C[N+]1(CC#CCN2CCCC2=O)CC1 |  |  |  |  |  |  |  |  |  |  |  |  |  | 6.48
CN(CC#CCN1CCCC1=O)CCBr |  | 0.85 |  |  | 0.04 | 0.062 | 0.35 |  |  | 16.5 | 466 | 0.001 | 0.47 | 
CC1CCC(=O)N1CC#CC[N+]1(C)CC1 (configuration not stated) |  |  |  |  |  |  |  |  |  |  |  |  |  | 7.28
CN(CC#CCN1CCCC1=O)CCCl |  | 0.019 |  |  | 0.033 | 0.064 | 0.79 |  |  |  |  |  |  | 
